Data reported in PMC5652303 (European journal of medicinal chemistry, 2017).
“And” between values parts separate entries of the source, which are not always exact repeats. Identical values can stand only once.

Columns and labels:
[1] = Monomer reaction with H2O2 by NMR analysis; assay type: physicochemical; settings: for Disappearance of starting materials: Time of completion / Disappearance of starting materials: kobs / QM formation: Time of completion / QM formation: kobs: DMSO/deuterated phosphate buffer pH 8 (3:2), with H2O2; for Time to completion of reaction with H2O2 (oxidative deboronation): phosphate buffer pH 8 in D2O/DMSO 2:3, SI Figures S14, 15, 17, 18
[2] = test system: H2AX phosphorylation at Ser139; assay: DNA damage response: H2AX phosphorylation in CLL lymphocytes, flow cytometry; assay type: cell-based, human; settings: 10 µM, 24 hours
How it was run: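 Lymphocytes were isolated from CLL patients' peripheral blood on a Ficoll-hypaque gradient and held in RPMI with 10% autologous plasma. After compound exposure, cells were washed in PBS, fixed in ice-cold 70% ethanol and stored at −20 °C. They were then permeabilised, stained with FITC anti-H2AX Ser139 antibody, and analysed by flow cytometry.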

normal lymphocytes = assay: Viability of normal lymphocytes, annexin/PI binding assay; assay type: cell-based, human; settings: healthy donors (n=2), 10 µM, 24 hours
How it was run: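 Lymphocytes were separated from healthy donors' peripheral blood on a Ficoll-hypaque gradient and suspended in RPMI with 10% autologous plasma. After compound exposure, the percentage of viable cells was scored by annexin V/propidium iodide binding.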

[3] = test system: ovarian cancer SKOV3 cell; assay: Cytotoxicity in SKOV3 cells; assay type: cell-based; settings: for IC50: Homo sapiens, SK-OV-3; for Cytotoxicity (initial test): SKOV3 cells
How it was run: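 Cells grown in RPMI 1640 with 5% FBS and 2 mM L-glutamine, seeded at 5,000–10,000 cells/well in 384-well plates, and left 2–3 h at 37 °C, 5% CO2. Compounds were made as 20 mM DMSO stocks and serially diluted 2-fold ten times, then added at 1:100. After 48 h, viability was read by CellTiter-Glo luminescence after 10 min at room temperature. IC50 came from four-parameter nonlinear regression.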

49-mer DNA duplex 25 = assay: H2O2-induced DNA interstrand cross-link; assay type: biochemical; settings: for DNA ICL cross-linking yield without H2O2: no H2O2, duplex 25, pH 8 phosphate buffer; for Kinetics of ICL formation: Time of completion: phosphate buffer pH 8; for ICL formation rate constant relative to 1a: rate constants of Table 1
How it was run: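 The 32P-labelled strand (0.5 µM) was annealed to 1.5 equiv of complement at 65 °C for 3 min in 10 mM potassium phosphate pH 7 with 100 mM NaCl, then cooled slowly overnight. Duplex, NaCl, potassium phosphate (pH 6–8), H2O2 and compound (100 µM–2 mM, in CH3CN) were incubated 24 h; some runs went 48 h. Reactions were quenched with 90% formamide loading buffer and run on 20% denaturing PAGE with phosphorimaging. Yields were corrected for the no-H2O2 control.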

[4] = Chemical stability of the compounds; assay type: physicochemical; settings: for Hydrolysis of the acetate group: NMR, phosphate buffer pH 8 in D2O/DMSO 2:3, before addition of H2O2
[5] = test system: 60 human cancer cell lines; assay: NCI DTP in vitro cancer cell screen; assay type: cell-based; settings: 10 µM, most of the 60 cell lines
How it was run: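 NCI DTP screen. Human tumour cell lines were grown in RPMI 1640 with 5% FBS and 2 mM L-glutamine. Cells were plated in 96-well plates at 5,000–40,000 cells/well, set by each line's doubling time, and treated at a single 10 µM dose.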

breast cancer MDA-MB-468 = assay: Cytotoxicity towards tumor cells; assay type: cell-based; settings: Homo sapiens, MDA-MB-468, 48 h

Structure (SMILES)	Disappearance of starting materials: Time of completion [1] [min]	Disappearance of starting materials: kobs [1]	QM formation: Time of completion [1] [min]	QM formation: kobs [1]	Induction of DNA damage response (H2AX phosphorylation) [2]	Toxicity to normal lymphocytes (normal lymphocytes)	IC50 [3] [µM]	DNA ICL cross-linking yield without H2O2 (49-mer DNA duplex 25; 2 mM compound, 37 °C)	Kinetics of ICL formation: Time of completion (49-mer DNA duplex 25) [min]	Hydrolysis of the acetate group [4]	Cytotoxicity (initial test) [3]	Chemical stability [4]	other results
CC1(C)OB(c2c(CBr)cccc2CBr)OC1(C)C [1a]	60	39.0 ± 1.5 10^−5 s^−1	60	9.5 ± 0.2 10^−5 s^−1	induction of DNA damage response	no significant toxicity	6.3	0%	600	–	–	–	–
CC(=O)OCc1cccc(COC(C)=O)c1B1OC(C)(C)C(C)(C)O1 [1b, (2-(4,4,5,5-Tetramethyl-1,3,2-dioxaborolan-2-yl)-1,3-phenylene)bis(methylene) diacetate]	240	19.4 ± 1.2 10^−5 s^−1	240	–	–	–	–	–	–	hydrolyzed prior to addition of H2O2	not cytotoxic	–	–
COc1cc(CBr)c(B2OC(C)(C)C(C)(C)O2)c(CBr)c1 [2a, 2-(2,6-Bis(bromomethyl)-4-methoxyphenyl)-4,4,5,5-tetramethyl-1,3,2-dioxaborolane]	42	56.7 ± 4.3 10^−5 s^−1	50	38.3 ± 2.2 10^−5 s^−1	induction of DNA damage response	no significant toxicity	5.2	–	240	–	–	chemically stable	Growth percentage of most cell lines, single dose screening [5]: less than 50%; ICL formation rate constant relative to 1a (49-mer DNA duplex 25): 2–3 times
COc1cc(COC(C)=O)c(B2OC(C)(C)C(C)(C)O2)c(COC(C)=O)c1 [2b, (5-Methoxy-2-(4,4,5,5-tetramethyl-1,3,2-dioxaborolan-2-yl)-1,3-phenylene)bis(methylene) diacetate]	480	9.1 ± 0.6 10^−5 s^−1	480	–	–	–	–	–	–	hydrolyzed prior to addition of H2O2	not cytotoxic	–	Time to completion of reaction with H2O2 (oxidative deboronation) [1]: not finished within one hour
COc1cc(OC)c(CBr)c(B2OC(C)(C)C(C)(C)O2)c1CBr [3a, 2-(2,6-Bis(bromomethyl)-3,5-dimethoxyphenyl)-4,4,5,5-tetramethyl-1,3,2-dioxaborolane]	–	–	–	–	–	–	–	17 ± 3% and 17%	–	–	–	not stable and easily decomposed even at 0 °C	–
COc1c(CBr)c(B2OC(C)(C)C(C)(C)O2)c(CBr)c(OC)c1OC [4a, 2-(2,6-Bis(bromomethyl)-3,4,5-trimethoxyphenyl)-4,4,5,5-tetramethyl-1,3,2-dioxaborolane]	–	–	–	–	–	–	–	0%	–	–	not cytotoxic	more stable than 3a	DNA ICL cross-linking yield with H2O2 (49-mer DNA duplex 25; 2 mM compound, 2 mM H2O2, duplex 25, pH 8 phosphate buffer, 37 °C): 0%; ICL yield after incubation of ICL products at pH 6 (49-mer DNA duplex 25; ICLs generated at pH 6, then incubated at pH 6, 37 °C, 24 h): remained unchanged; ICL yield after incubation of ICL products at pH 8 (49-mer DNA duplex 25; ICLs generated at pH 6, then incubated at pH 8, 37 °C, 24 h): 3.0 ± 0.5%; ICL yield of ICL products generated with 4a at pH 6 (49-mer DNA duplex 25; duplex 25, generated at pH 6, before further incubation): 16.6 ± 1.0%; DNA ICL product formation at pH 7 or higher pH (49-mer DNA duplex 25; with H2O2, pH 7 or higher): not formed
CC1(C)OB(c2c(CBr)cc(O)cc2CBr)OC1(C)C [5a, 3,5-Bis(bromomethyl)-4-(4,4,5,5-tetramethyl-1,3,2-dioxaborolan-2-yl)phenol]	40	61.7 ± 3.2 10^−5 s^−1	40	58.3 ± 4.3 10^−5 s^−1	induction of DNA damage response	no significant toxicity	3.8	–	300	–	–	relatively stable	ICL formation rate constant relative to 1a (49-mer DNA duplex 25): 2–3 times
CC(=O)OCc1cc(O)cc(COC(C)=O)c1B1OC(C)(C)C(C)(C)O1 [5b, (5-Hydroxy-2-(4,4,5,5-tetramethyl-1,3,2-dioxaborolan-2-yl)-1,3-phenylene)bis(methylene) diacetate]	480	8.3 ± 0.5 10^−5 s^−1	480	–	–	–	–	–	–	hydrolyzed prior to addition of H2O2	–	–	Time to completion of reaction with H2O2 (oxidative deboronation) [1]: not finished within one hour
O=C(O)CCCc1ccc(N(CCCl)CCCl)cc1 [Chlorambucil, chlorambucil]	–	–	–	–	–	–	–	–	–	–	–	–	IC50 (breast cancer MDA-MB-468): 34.4 µM
N[C@@H](Cc1ccc(N(CCCl)CCCl)cc1)C(=O)O [Melphalan, melphalan]	–	–	–	–	–	–	–	–	–	–	–	–	IC50 (breast cancer MDA-MB-468): 48.7 µM
